# Bioassay records (PubChem BioAssay)
# TPT1 inhibitor = C. albicans TPT1 enzyme inhibition; recombinant caTPT1, FP RNA substrate dephosphorylation; inhibition, % at 5 µM; 300,000 compounds, 0.81% hits; AID 1962;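 active = inhibition above the mean of all tested compounds plus 3 SD, set per screening campaign, cut at about 24% in these data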;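 note: plate controls were DMSO alone for no effect and ferristatin control at 100 nM for full effect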
# CRFBP-R2 agonist = CRF-BP/CRF-R2 complex agonism; HEK293 CRF-R2/CRF-BP, calcium dye fluorescence (FLIPR); percent of saturating CRF peptide response; activation, % at 13.2 µM; 350,000 compounds, 0.46% hits; AID 588473;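 active = activation of at least 50%, plus an integration ratio under a set limit after plate pattern correction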;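 note: plate controls were neutral control wells without compound for no effect and CRF at EC100 for full effect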
# CSN inh = inhibitors of human CSN-mediated cullin deneddylation. Purified CSN, SCF-Nedd8-OG deneddylation, fluorescence polarization. inhibition, % at 12.5 µM. Q92905. AID 651999. 360,000 compounds, 0.38% hits;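 active = pattern-corrected inhibition above about 35%, with an unprinted fluorescence ratio check between 0.5 and 1.5, limit read from the data, passing the limit was not always enough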;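 note: 0% = enzyme with substrate and 100% = substrate without enzyme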
# Target sequence (Q92905 whole entry, looked up, one chain of several): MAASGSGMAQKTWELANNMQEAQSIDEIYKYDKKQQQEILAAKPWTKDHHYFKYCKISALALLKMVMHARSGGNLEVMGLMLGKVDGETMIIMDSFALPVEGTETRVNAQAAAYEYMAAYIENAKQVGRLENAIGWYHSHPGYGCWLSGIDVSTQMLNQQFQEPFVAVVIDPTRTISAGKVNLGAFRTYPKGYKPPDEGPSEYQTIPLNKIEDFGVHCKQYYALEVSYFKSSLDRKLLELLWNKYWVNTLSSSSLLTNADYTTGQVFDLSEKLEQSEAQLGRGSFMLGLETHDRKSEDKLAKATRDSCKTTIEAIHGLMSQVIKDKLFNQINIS
#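 Assay system: purified human Csn5 enzyme expressed in HEK293T cells; Input: 0.24 nM Csn5 enzyme, final concentration; Reagent: 10 nM SCFSkp2-Nedd8OG; Compound dosing: 12.5 µM single point; Times: reaction 90 min, room temperature; Technique: fluorescence polarization readout.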
# CRFR2-BP antag = CRF-BP/CRF-R2 complex antagonism | inhibition, % at 11.8 µM | HEK293 CRF-R2/CRF-BP, CRF-induced calcium fluorescence | AID 588475 | 350,000 compounds, 0.59% hits;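 active = inhibition of the ligand-induced calcium signal above about 50% at the single tested concentration, limit read from the data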
# HNF4A DNA FP = change in binding of human HNF4 alpha to DNA | P41235 | activity change, % at 10 µM | 360,000 compounds, 0.3% hits | HNF4a-FITC DNA binding, fluorescence polarization, 1 h | AID 1224865; in the data active = activity change above about 30%, passing the limit was not always enough
# Rpn11 block = inhibitors of human proteasome Rpn11; human 26S proteasome, Ub4-pepOG fluorescence polarization; 20S core pre-blocked with epoxomicin; calls only at 20 µM; 360,000 compounds, 0.59% hits; AID 588493;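 active = inhibition at 20 µM, scaled to each plate's controls, above about 33%, limit read from the data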
# * marks the source's active call; other numbers are inactive results; i = inactive; . = no result shown. Compounds with a hit are over-represented: about 2.3% of the library has one in this group of screens.
SMILES,TPT1 inhibitor,CRFBP-R2 agonist,CSN inh,CRFR2-BP antag,HNF4A DNA FP,Rpn11 block
O=C(NC(=S)NNC(=O)c1cccs1)c1ccc(Br)o1,2.5,71.3*,0.7,19.2,-0.7,i
CC(=O)NNC(=O)c1[nH]c2ccc(Br)cc2c1-c1ccccc1,.,4.0,4.5,-21.2,-4.3,i
Cc1ccc(NC(=O)CSc2nnc(Cc3csc(C)n3)o2)c(C)c1,1.3,-0.2,1.8,7.6,-2.1,i
O=C1CC(c2cccc(F)c2)SC(N(c2ccccc2)c2ccccc2)=N1 (stereo not given),-1.7,-0.6,0.9,84.9*,2.6,i
CSCCC(NS(=O)(=O)c1ccc2c(c1)OCCO2)C(=O)NCCc1ccccn1 (stereo not given),6.8,0.0,-1.2,19.2,-1.9,i
CCOC(=O)c1c(C)[nH]c(C)c1C(=O)COC(=O)c1cc2ccccc2cc1O,2.6,1.2,2.6,-2.8,-3.7,i
CCCCc1ccc(N/C(N)=N/c2nc(C)cc(C)n2)cc1,0.6,101.9*,0.9,-81.3,-4.5,i
Oc1cc2ccccc2cc1-c1n[nH]c(=S)o1,4.7,-1.6,-1.8,61.0*,-5.0,i
O=C(c1ccccc1)C1C(c2ccccc2)C1[N+](=O)[O-] (stereo not given),0.2,-2.9,2.8,7.6,-1.9,i
Cc1c(C)n2c(SCC(=O)NCc3ccc4c(c3)OCO4)nnc2[nH]c1=O,2.1,0.5,51.6*,-8.2,0.4,i
CCCN1C(=O)C(Cc2nc3ccccc3c(=O)n2-c2ccccc2)c2ccccc21 (stereo not given),0.8,-2.1,-11.3,14.2,1.1,i
CN1C(=S)N(c2cccnc2)C(=O)/C1=C\c1ccc(C(C)(C)C)cc1,0.4,-0.2,6.9,-14.7,3.5,i
CC(C)CN(CC(C)C)C1=N/C(=C\c2ccco2)C(=O)N1c1ccccc1,10.2,-0.9,38.5*,15.3,1.1,i
CC1(C)CC(=O)C2=C(C1)NC(=O)NC2c1ccccc1 (stereo not given),-2.6,-3.0,-7.6,10.2,3.8,i
Cc1cc(C)c2nc(Nc3nc(-c4ccccc4)cc(=O)[nH]3)nc(C)c2c1,2.0,-0.4,4.3,6.9,3.6,i
O=C(OCC(=O)N1CCN(c2ccccc2)CC1)c1ccc2ccccc2n1,-2.6,-2.2,-2.1,15.9,-0.8,i
COc1ccc(CN(C(=O)c2ccc(C)cc2)C2CCS(=O)(=O)C2)cc1 (stereo not given),-1.5,0.5,-0.3,63.7*,4.5,i
Cc1ccc(S(=O)(=O)N[C@H](C(=O)Oc2ccc3c(C(F)(F)F)cc(=O)oc3c2)c2ccccc2)cc1,-15.2,69.1*,-4.0,-20.1,-10.1,i
COc1ccccc1N1CCN(c2ncc(C(=O)N3CCN(c4cccc(Cl)c4)CC3)c3ccccc23)CC1,-3.3,114.6*,-10.8,-289.9,-0.9,i
COc1ccc(CN2CCN(C(C)C(=O)N3CCc4ccccc43)CC2)cc1OC (stereo not given),-2.6,-2.1,1.3,-6.2,-1.0,i
Oc1ccc2ccccc2c1CN1CCCCC1,.,109.3*,1.8,16.8,-4.9,i
Cc1ccc(OCC(=O)Nc2ccc3c(c2)nc(CCN2CCC(C)CC2)n3C)cc1,-1.6,1.1,8.5,-15.2,4.0,i
CC1(C)CSC(=NCc2ccccc2)N1C(=O)c1cccc([N+](=O)[O-])c1,-0.2,272.7*,0.0,-94.9,-4.0,i
O=C1c2ccccc2S(=O)(=O)c2cc(C(=O)N(c3ccccn3)c3ccccn3)ccc21,-0.2,172.9*,-1.3,-58.1,3.1,i
CCCCCn1nc(-c2ccccc2)c2nc3ccccc3nc21,2.8,175.6*,-73.2,-255.6,-77.5,i
CC1C2=C(CC(C)(C)CC2=O)NC2=C1C(=O)CC(C)(C)C2,-1.1,67.5*,-8.6,-85.1,2.6,i
